# Activity calls are given as the source filed them. The rule behind the calls is not given here.
# Columns and labels:
# HeLa = experiment: Cytotoxicity against human HeLa cells; type: functional
# Procedure, shortened: (§1)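 GI50 or CC50 values were read from mean dose-response curves, with 4 parallels per concentration.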
# L929 = experiment: Antiproliferative activity against mouse L929 cells; type: cell-based; procedure, shortened: as §1
# K562 = experiment: Antiproliferative activity against human K562 cells; type: functional; procedure, shortened: as §1
# Neutrophil = experiment: Inhibition of serum-opsonized zymosan-stimulated ROS production in bovine neutrophils by luminol-dependent chemiluminescence assay; type: functional, cell-based; details: Bos taurus
# [1] = target: Dehydrogenase/reductase SDR family member 9 (Homo sapiens) (UniProt Q9BPW9); experiment: Inhibition of 3alpha-HSD
# HepG2 = experiment: Growth inhibition of human HepG2 cells; type: functional; procedure, shortened: as §1
# MCF7 = experiment: Growth inhibition of human MCF7 cells; type: functional; procedure, shortened: as §1
# [2] = Growth inhibition of human HM02 cells; type: functional; procedure, shortened: as §1
# [3] = target: T1, Prostaglandin G/H synthase 2 (Homo sapiens, UniProt P35354)
# T1 sequence (P35354 whole entry): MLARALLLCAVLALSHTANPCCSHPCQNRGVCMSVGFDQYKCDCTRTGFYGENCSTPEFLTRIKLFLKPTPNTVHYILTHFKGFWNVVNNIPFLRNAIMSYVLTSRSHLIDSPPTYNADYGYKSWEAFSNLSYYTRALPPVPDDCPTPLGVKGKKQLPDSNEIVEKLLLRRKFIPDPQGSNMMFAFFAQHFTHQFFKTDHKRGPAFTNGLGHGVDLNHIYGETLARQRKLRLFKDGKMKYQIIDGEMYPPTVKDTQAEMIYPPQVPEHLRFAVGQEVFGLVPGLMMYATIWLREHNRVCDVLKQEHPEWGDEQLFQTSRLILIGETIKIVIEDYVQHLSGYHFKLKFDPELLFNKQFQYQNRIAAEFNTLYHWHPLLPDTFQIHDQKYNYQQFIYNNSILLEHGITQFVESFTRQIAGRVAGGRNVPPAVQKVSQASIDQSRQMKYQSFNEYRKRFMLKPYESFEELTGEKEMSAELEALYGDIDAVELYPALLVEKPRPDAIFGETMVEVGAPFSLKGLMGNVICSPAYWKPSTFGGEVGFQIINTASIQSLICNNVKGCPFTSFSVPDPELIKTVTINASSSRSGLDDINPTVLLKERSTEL
# Sequence of Dehydrogenase/reductase SDR family member 9 (Homo sapiens) (Q9BPW9 whole entry): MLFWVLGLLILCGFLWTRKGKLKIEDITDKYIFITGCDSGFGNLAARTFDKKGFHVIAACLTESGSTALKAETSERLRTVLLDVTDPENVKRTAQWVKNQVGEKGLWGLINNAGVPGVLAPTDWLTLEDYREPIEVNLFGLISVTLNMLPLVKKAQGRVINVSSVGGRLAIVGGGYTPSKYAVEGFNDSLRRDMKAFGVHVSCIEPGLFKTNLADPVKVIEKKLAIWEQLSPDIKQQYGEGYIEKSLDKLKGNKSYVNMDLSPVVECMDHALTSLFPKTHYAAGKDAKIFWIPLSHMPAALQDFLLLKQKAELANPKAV
Structure (SMILES),CC50 (HeLa),GI50 (L929),GI50 (K562),Activity (Neutrophil),Activity [1],GI50 (HepG2),GI50 (MCF7),GI50 [2],IC50 [3]
COC1=CC(=O)C(OC)=C(/C=C2\[C@@H](C)CC[C@H]3C(C)(C)CCC[C@]23C)C1=O,75.3 µM,41.6 µM,20.7 µM,–,–,–,–,–,–
C=C1CC[C@@H]2C(C)(C)CCC[C@@]2(C)[C@@H]1CC1=CC(=O)C=CC1=O,–,–,–,Active,–,–,–,–,–
C=C1CC[C@@H]2C(C)(C)CCC[C@@]2(C)[C@@H]1Cc1cc(O)ccc1O,–,–,–,Active,Active,–,–,–,–
CC1=CC[C@@H]2C(C)(C)CCC[C@@]2(C)[C@@H]1CC1=CC(=O)C=CC1=O,–,–,–,Active,Active,–,–,–,–
CC1=CC[C@@H]2C(C)(C)CCC[C@@]2(C)[C@@H]1Cc1cc(O)ccc1O,–,–,–,Active,–,–,–,–,–
C=C1CC[C@@H]2C(C)(C)CCC[C@@]2(C)[C@@H]1CC1=C(O)C(=O)C=C(OC)C1=O (racemic),72.1 µM,20.9 µM,8.4 µM,–,Active,6 µg/mL,2.4 µg/mL,5.3 µg/mL,–
CC1=CC[C@H]2C(C)(C)CCC[C@]2(C)[C@H]1/C=C1\C=C2OCOC2=CC1=O (racemic),7.4 µM,6.2 µM,3.5 µM,–,Active,–,–,–,–
COC1=CC(=O)C(O)=C(C[C@@]2(C)C3=C(CC[C@@H]2C)C(C)(C)CCC3)C1=O (racemic),62.3 µM,14 µM,6.1 µM,–,–,–,–,–,–
COC1=CC(=O)C(O)=C(/C=C2\[C@@H](C)CC[C@H]3C(C)(C)CCC[C@]23C)C1=O (racemic),75.1 µM,27.1 µM,13.4 µM,–,Active,3.6 µg/mL,2.6 µg/mL,3.1 µg/mL,–
COC1=CC(=O)C(=O)C(C[C@@]2(C)C3=C(CC[C@@H]2C)C(C)(C)CCC3)=C1OC (racemic),61.3 µM,73.4 µM,26.6 µM,–,Active,–,–,–,–
COc1ccc(O)c(O)c1/C=C1\[C@@H](C)CC[C@H]2C(C)(C)CCC[C@]12C (racemic) [(+/-)-WIEDENDIOL B],38.1 µM,63.1 µM,35.8 µM,–,Active,–,–,–,0.7 µM
COc1c(C[C@H]2C(C)=CC[C@H]3C(C)(C)CCC[C@]23C)cc2c(c1C=O)OCO2 (racemic) [PROTECTED SIPHONODICTYAL C],41.4 µM,24 µM,21.1 µM,–,Active,–,–,–,–
C=C1CC[C@H]2C(C)(C)CCC[C@]2(C)[C@H]1/C=C1\C=C2OCOC2=CC1=O (racemic) [SESQUITERPENE CYCLOHEXADIENONE],20.6 µM,12.9 µM,6.2 µM,–,–,–,–,–,–
COc1ccc(O)c(O)c1C[C@@]1(C)C2=C(CC[C@@H]1C)C(C)(C)CCC2 (racemic) [SESQUITERPENE HYDROQUINONE],41.3 µM,59.9 µM,25.6 µM,–,–,–,–,–,–
COc1cccc2c1C(=O)c1c(O)c3c(c(O)c1C2=O)C[C@@](O)(C(=O)CO)C[C@@H]3O[C@H]1C[C@H](N)[C@H](O)[C@H](C)O1 [DOXORUBICIN],2 µM,1.2 µM,1 µM,–,–,–,–,–,–

# Reference: ChEMBL document CHEMBL1152740, “Synthesis and pharmacological activities of some sesquiterpene quinones and hydroquinones” (Bioorg Med Chem, 2009)
